We go through 25 compounds from ChEMBL document CHEMBL2040713, “Finger-loop inhibitors of the HCV NS5b polymerase. Part 1: Discovery and optimization of novel 1,6- and 2,6-macrocyclic indole series” (Bioorg Med Chem Lett, 2012).

Series [1] is described as follows: Drug metabolism in human liver microsomes at 5 uM after 15 mins. It counts as ADME, Microsome. The conditions noted are these: read-out: Drug metabolism.
Series [2] is described as follows: Inhibition of purified HCV NS5B Cdelta21 polymerase. Set-up: species or system Hepacivirus hominis.
For a further series, the system named is Hepatitis C virus. In words: Antiviral activity against HCV infected in human […] cells assessed as inhibition of viral RNA replication. The class given is functional, organism-based, Hepacivirus hominis. Put shortly:
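Replicon assay: subgenomic HCV RNA replication in Huh-7 cells carrying a bicistronic expression construct. Inhibition expressed as EC50.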

Series [3] can be described thus: Drug metabolism in rat liver microsomes at 5 uM after 15 mins. The class given is ADME, Microsome. Conditions: read-out: Drug metabolism. (In general: Liver microsomes are vesicles of endoplasmic reticulum, rich in cytochrome P450 enzymes.)
Series [4] can be described thus: Half life in Sprague-Dawley rat at 2 mg/kg, iv and 10 mg/kg, po. It counts as ADME, organism-based. The conditions noted are these: in vivo. An outline of the steps:
(§1)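 Sprague–Dawley rats, single dose. IV arm at 2 mg/kg in PEG400/saline (70:30), with plasma kinetics determined. Oral arm at 10 mg/kg in PEG400 containing 2% Vitamin E TPGS, compared against the iv data.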

Series [5] in a line: Oral bioavailability in Sprague-Dawley rat at 10 mg/kg. It counts as ADME, organism-based. The conditions noted are these: in vivo. An outline of the steps:
as §1

The nature of series [6]: Clearance in Sprague-Dawley rat at 2 mg/kg, iv and 10 mg/kg, po. The class given is ADME, organism-based. Conditions: in vivo. Put shortly:
as §1

Series [7] is described as follows: Volume of distribution at steady state in Sprague-Dawley rat at 2 mg/kg, iv and 10 mg/kg, po. The class given is ADME, organism-based. Conditions: in vivo, read-out: Vdss. Put shortly: as §1
A short description of series [8]: Drug level in Sprague-Dawley rat liver at 2 mg/kg, iv and 10 mg/kg, po after 7 hrs. It counts as ADME, organism-based. The conditions noted are these: read-out: Drug uptake. An outline of the steps:
(§2)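 Sprague–Dawley rats given 2 mg/kg iv in PEG400/saline (70:30) or 10 mg/kg po in PEG400 with 2% Vitamin E TPGS. Liver concentration (ng/g) measured 7 h post dose. Liver-to-plasma ratio taken at the same time.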

Series [9] is described as follows: Ratio of drug level in liver to plasma in Sprague-Dawley rat at 2 mg/kg, iv and 10 mg/kg, po after 7 hrs. The class given is ADME, organism-based. An outline of the steps: as §2
Another series deals with Liver microsomes. In words: Metabolic stability in human liver microsomes assessed as glutathione conjugates formation at 40 uM in presence of glutathione. It counts as ADME, Microsome. An outline of the steps:
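Human liver microsomes (1 mg/mL protein) in 100 mM KPi, pH 7.4, with 5 mM MgCl2, 1 mM EDTA and 2 mM NADPH. Trapping agent was 2 mM GSH, or a GSH/stable-label GSH mix (1 mM/1 mM). Compound at 40 µM final, added from a 20 mM stock. Read-out was glutathione conjugate formation.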

The nature of series [10]: Efflux ratio of compound permeability in human Caco2 cells. Conditions: Caco-2. The class given is ADME, cell-based. For orientation: Passage across Caco-2 layers is used to estimate intestinal permeability.
The nature of series [11]: Apparent permeability from apical to basolateral side of human Caco2 cells. The conditions noted are these: Caco-2. The class given is ADME, cell-based.

For the compound `COc1ccc2c(c1)OCC(=O)N(C)CCCCN(C)S(=O)(=O)NC(=O)c1ccc3c(C4CCCCC4)c-2n(C)c3c1`, the metabolised at 0.25 h, 5 µM in [1] came to 96%; in series [3], 64%. Also, in series [2], the concentration for half-maximal inhibition (IC50) is 54 nM. For the same compound, in the series on Hepatitis C virus, the EC50 turned out to be 170 nM.

In the case of `CN1CCCCCNC(=O)Cn2c(-c3ccoc3)c(C3CCCCC3)c3ccc(cc32)C(=O)NS1(=O)=O`, the half-life in series [4] is 24 min. In [5], the bioavailability is 40%. The compound further showed a clearance in [6] of 123 mL/min/kg. The Vd in [7] was found to be 2.4 L/kg. Further, the values for the metabolised at 0.25 h, 5 µM in series [1] and in series [3] were 67% and 63%, respectively. Further, the concentration at 7 h in series [8] was found to be 3740 ng/g. Also, the EC50 in the series with Hepatitis C virus is 790 nM. Besides, the concentration ratio (Kp) at 7 h in series [9] came to 150.

In the case of `COc1ccc(-c2c(C3CCCCC3)c3ccc4cc3n2CC(=O)NN(C)CCN2CCN(CC2)S(=O)(=O)NC4=O)cc1`, in the series with Hepatitis C virus, the 50% effective concentration (EC50) was determined as 3500 nM.

In turn, `CN1CCOCCN(C)S(=O)(=O)NC(=O)c2ccc3c(C4CCCCC4)c(n(C)c3c2)-c2ccccc2OCC1=O` had a half-life in series [4] of 60 min. Also, the Stability entry with Liver microsomes is on record as “Stable”. For the same compound, the bioavailability in [5] amounted to 14%. The clearance in series [6] is 115 mL/min/kg. Also, the Vd in [7] stood at 7 L/kg. Moreover, the metabolised at 0.25 h, 5 µM came to 65% in series [1] and 50% in series [3]. Besides, the IC50 in series [2] stood at 110 nM. Besides, in series [8], the concentration at 7 h was determined as 1720 ng/g. In addition, in the series with Hepatitis C virus, the EC50 was determined as 190 nM. The concentration ratio (Kp) at 7 h in series [9] was 64.

Regarding `O=C1Cn2c(-c3ccoc3)c(C3CCCCC3)c3ccc(cc32)C(=O)NCC/C=C/CCN1`, the metabolised at 0.25 h, 5 µM in series [1] and in series [3] was over 95% throughout. This compound returned a half-inhibitory concentration (IC50) in [2] of 2200 nM. The EC50 with Hepatitis C virus amounted to 3400 nM.

Take `CN1CCCCCNC(=O)COc2cc(F)ccc2-c2c(C3CCCCC3)c3ccc(cc3n2C)C(=O)NS1(=O)=O`: the figures for the metabolised at 0.25 h, 5 µM in series [1] and in [3] were 81% and 58%, respectively. In series [2], 110 nM corresponded to half-maximal inhibition (IC50). In the series on Hepatitis C virus, the concentration giving a half-maximal response (EC50) was found to be 460 nM.

In the case of `COc1ccc(-c2c(C3CCCCC3)c3ccc4cc3n2CC(=O)NCCCCCN(C)S(=O)(=O)NC4=O)cc1`, the EC50 in the series with Hepatitis C virus was 350 nM.

As for `CN1C/C=C/CCNC(=O)Cn2c(-c3ccoc3)c(C3CCCCC3)c3ccc(cc32)C(=O)NS1(=O)=O`, the EC50 in the series with Hepatitis C virus came out at 720 nM.

Regarding `CN1CCCCN(C)S(=O)(=O)NC(=O)c2ccc3c(C4CCCCC4)c(n(C)c3c2)-c2ccccc2OCC1=O`, in series [4], the half-life was 18 min. Moreover, the bioavailability in series [5] was 9%. In series [6], the clearance is 128 mL/min/kg. Besides, the Vd in series [7] was 2.6 L/kg. Besides, the metabolised at 0.25 h, 5 µM in series [1] amounted to 92%; in series [3], 60%. The IC50 in [2] stood at 97 nM. Moreover, the concentration at 7 h in series [8] is 1520 ng/g. Besides, in the series on Hepatitis C virus, the concentration for a half-maximal effect (EC50) is 310 nM. In [9], the Kp at 7 h came to 99.

In series [2], `CN1CCCCNC(=O)COc2ccccc2-c2c(C3CCCCC3)c3ccc(cc3n2C)C(=O)NS1(=O)=O` came in with an IC50 of 1900 nM. Moreover, the EC50 in the series with Hepatitis C virus turned out to be 7560 nM.

`CN1CCOCCN(C)S(=O)(=O)NC(=O)c2ccc3c(C4CCCCC4)c(n(C4CCCC4)c3c2)-c2ccccc2OCC1=O`: the metabolised at 0.25 h, 5 µM in series [1] came out at 74%; in series [3], 40%. Moreover, in series [2], 1490 nM corresponded to half-maximal inhibition (IC50). The EC50 in the series with Hepatitis C virus turned out to be 15700 nM.

For the compound `CN1CCCCN(C)S(=O)(=O)NC(=O)c2ccc3c(C4CCCCC4)c(-c4ccc(Cl)cc4)n(c3c2)CC1=O`, the EC50 in the series with Hepatitis C virus came to 530 nM.

On to `CN1CCCCCNC(=O)Cn2c(-c3ccccc3)c(C3CCCCC3)c3ccc(cc32)C(=O)NS1(=O)=O`, for which, in the series on Hepatitis C virus, the EC50 was 430 nM.

With `O=C1Cn2c(-c3ccoc3)c(C3CCCCC3)c3ccc(cc32)C(=O)NS(=O)(=O)C/C=C/CCN1`, in [10], the efflux ratio was over 25. In series [11], the apparent permeability from apical to basolateral (Papp A→B) was under 1 ×10⁻⁶ cm/s. Also, the EC50 with Hepatitis C virus is 7500 nM.

Consider `CC(C)n1c2c(C3CCCCC3)c3ccc(cc31)C(=O)NS(=O)(=O)N(C)CCOCCN(C)C(=O)COc1ccccc1-2`, for which the figures for the metabolised at 0.25 h, 5 µM in [1] and in [3] were 64% and 35%, respectively. This compound gave an IC50 in series [2] of 1660 nM. In the series with Hepatitis C virus, the 50% effective concentration (EC50) is 11900 nM.

Turning to `CN1CCCCCNC(=O)Cn2c(-c3ccc(Cl)cc3)c(C3CCCCC3)c3ccc(cc32)C(=O)NS1(=O)=O`, the IC50 in series [2] turned out to be 190 nM. Moreover, in the series with Hepatitis C virus, the EC50 is 590 nM.

In the case of `COc1ccc(-c2c(C3CCCCC3)c3ccc4cc3n2CC(=O)NCCN(C)CCNS(=O)(=O)NC4=O)cc1`, the midpoint of inhibition in series [2], the IC50, lay at 440 nM. Further, the EC50 in the series with Hepatitis C virus is 3470 nM.

Consider `O=C1Cn2c(-c3ccoc3)c(C3CCCCC3)c3ccc(cc32)C(=O)NCCCCCCN1`, for which the metabolised at 0.25 h, 5 µM in [1] and in series [3] was over 95% each time. Also, the IC50 in series [2] stood at 9500 nM. Also, in the series on Hepatitis C virus, the 50% effective concentration (EC50) was 4300 nM.

Regarding `CN1CCCCNC(=O)Cn2c(-c3ccoc3)c(C3CCCCC3)c3ccc(cc32)C(=O)NS1(=O)=O`, in series [2], the IC50 was 110 nM. Moreover, in the series on Hepatitis C virus, the EC50 came to 1580 nM.

Regarding `CN1CCCCCNC(=O)COc2ccc(F)cc2-c2c(C3CCCCC3)c3ccc(cc3n2C)C(=O)NS1(=O)=O`, the metabolised at 0.25 h, 5 µM in [1] came out at 59%; in series [3], 56%. In series [2], this compound registered an IC50 of 88 nM. Moreover, in the series with Hepatitis C virus, the EC50 was 680 nM.

Regarding `CN1CCCCCNC(=O)COc2ccccc2-c2c(C3CCCCC3)c3ccc(cc3n2C)C(=O)NS1(=O)=O`, the metabolised at 0.25 h, 5 µM amounted to 71% in series [1] and 44% in series [3]. Also, the midpoint of inhibition in series [2], the IC50, lay at 33 nM. Also, the EC50 in the series on Hepatitis C virus is 180 nM.

`COc1ccc2c(c1)OCC(=O)N(C)CCOCCN(C)S(=O)(=O)NC(=O)c1ccc3c(C4CCCCC4)c-2n(C)c3c1`: the metabolised at 0.25 h, 5 µM in [1] stood at 69%; in [3], 52%. Also, 56 nM corresponded to half-maximal inhibition in series [2] (IC50). In addition, the EC50 with Hepatitis C virus was found to be 150 nM.

With `O=C1Cn2c(-c3ccoc3)c(C3CCCCC3)c3ccc(cc32)C(=O)NCC/C=C/CCCN1`, the metabolised at 0.25 h, 5 µM in [1] and in series [3] was over 95% throughout. For the same compound, the EC50 in the series with Hepatitis C virus was determined as 2600 nM.

Turning to `CN1CCN2CCN(CC2)C(=O)COc2ccccc2-c2c(C3CCCCC3)c3ccc(cc3n2C)C(=O)NS1(=O)=O`, the metabolised at 0.25 h, 5 µM in [1] was determined as 56%; in series [3], 35%. In series [2], the concentration for half-maximal inhibition (IC50) was 140 nM. Further, the EC50 in the series on Hepatitis C virus was 240 nM.

On to `COc1ccc(-c2c(C3CCCCC3)c3ccc4cc3n2CC(=O)NCCCCN(C)S(=O)(=O)NC4=O)cc1`, for which the IC50 in series [2] is 180 nM. Besides, in the series with Hepatitis C virus, the concentration giving a half-maximal response (EC50) came to 1760 nM.

A word on the IC50: it is the concentration needed to halve the response being measured. Low readings indicate greater potency in that assay, high ones weaker potency in that assay. As usually defined, the EC50 is the concentration giving half of the maximal effect. Broadly, the half-life is how long it takes for the measured level to halve. A higher half-life goes with slow decline. A word on the bioavailability: it is the share of a dose that reaches the circulation, judged against a reference dose that is usually intravenous. As usually defined, the Kp is the ratio of the level in a tissue or fluid to that in plasma or blood. A word on the efflux ratio: it is the permeability from basolateral to apical divided by that in the opposite direction, in the common usage. The term Papp A→B denotes how fast a substance crosses the layer from the apical side.
